From ChEMBL document CHEMBL4024767, “Structure-Guided Discovery of Novel, Potent, and Orally Bioavailable Inhibitors of Lipoprotein-Associated Phospholipase A2” (J Med Chem, 2017)
Activity calls are given as the source filed them. No cut-off for these calls is given here.

Tested on: not listed separately
Test: Inhibition of recombinant human full length GST-tagged group-7B PLA2 expressed in Escherichia coli Rosetta(DE3) pLysS using 2-thio-PAF as substrate preincubated for 30 min followed by substrate addition measured every minute for 10 mins by DNTB reagent based assay
Settings: not given
Procedure, shortened: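 Recombinant PLA2-VIIB purified in-house, preincubated 30 min at room temperature with compound and DTNB (10 µL of 2 mM). Substrate solution (50 µM 2-thio-PAF, 50 mM Tris pH 7.2, 1 mM EGTA) then added and absorbance read at 412 nm. IC50 determined.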

SMILES | IC50 [µM]
CC(=O)Nc1ccc(S(=O)(=O)Nc2ccc(Oc3ccc(F)c(C(F)(F)F)c3)c(C#N)c2)cc1 | > 25
CC(=O)Nc1ccc(S(=O)(=O)Nc2ccc(Oc3ccc(C#N)c(C(F)(F)F)c3)c(C#N)c2)cc1 | > 25
CCN(CC)CCN(Cc1ccc(-c2ccc(C(F)(F)F)cc2)cc1)C(=O)Cn1c(SCc2ccc(F)cc2)nc(=O)c2c1CCC2 [DARAPLADIB] | 2
N#Cc1cc(NS(=O)(=O)c2ccc(NC(=O)N3CCOCC3)cc2)ccc1Oc1ccc(Cl)c(C(F)(F)F)c1 | > 25
CC(=O)N(C)c1ccc(S(=O)(=O)Nc2ccc(Oc3ccc(Cl)c(C(F)(F)F)c3)c(C#N)c2)cc1 | > 25
CC(=O)Nc1ccc(S(=O)(=O)Nc2ccc(Oc3ccc(Cl)c(C(F)(F)F)c3)c(C#N)c2)cc1 | > 25
CC(=O)NCc1ccc(S(=O)(=O)Nc2ccc(Oc3ccc(Cl)c(C(F)(F)F)c3)c(C#N)c2)cc1 | > 25

The next lines start with the values.

IC50 [µM] | SMILES
> 25 | N#Cc1cc(NS(=O)(=O)c2ccc(C(=O)O)cc2)ccc1Oc1ccc(Cl)c(C(F)(F)F)c1
> 25 | N#Cc1cc(NS(=O)(=O)c2ccc(N3CCOCC3)cc2)ccc1Oc1ccc(Cl)c(C(F)(F)F)c1
> 25 | N#Cc1cc(NS(=O)(=O)c2ccc(N)cc2)ccc1Oc1ccc(Cl)c(C(F)(F)F)c1
> 25 | N#Cc1cc(NS(=O)(=O)c2ccc(N3CCNCC3)cc2)ccc1Oc1ccc(Cl)c(C(F)(F)F)c1

Biological target: T1, Platelet-activating factor acetylhydrolase (Rattus norvegicus) (UniProt A6JJ35)
T1 sequence (whole entry): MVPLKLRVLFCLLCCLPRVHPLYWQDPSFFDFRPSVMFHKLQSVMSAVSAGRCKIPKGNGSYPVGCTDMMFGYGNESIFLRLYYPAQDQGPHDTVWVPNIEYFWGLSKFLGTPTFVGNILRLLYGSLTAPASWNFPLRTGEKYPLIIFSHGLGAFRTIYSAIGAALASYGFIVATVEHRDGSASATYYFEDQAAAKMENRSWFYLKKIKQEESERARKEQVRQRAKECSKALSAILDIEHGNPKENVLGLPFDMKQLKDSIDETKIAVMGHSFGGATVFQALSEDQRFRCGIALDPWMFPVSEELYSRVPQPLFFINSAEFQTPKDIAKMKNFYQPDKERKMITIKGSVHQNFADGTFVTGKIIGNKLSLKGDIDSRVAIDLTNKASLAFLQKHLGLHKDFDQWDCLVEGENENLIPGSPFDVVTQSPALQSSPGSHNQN
Test: Inhibition of Lp-PLA2 in rat plasma at 250 nM using 2-thio-PAF as substrate preincubated for 30 min followed by substrate addition measured every minute for 10 mins by DNTB reagent based assay by DNTB reagent based assay relative to control
Settings: not given
Procedure, shortened: (§1)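 Rat plasma added directly as enzyme source and preincubated 30 min at room temperature with inhibitor at 250 or 50 nM and DTNB (10 µL of 2 mM). Reaction started with substrate solution: 50 µM 2-thio-PAF, 50 mM Tris pH 7.2, 1 mM EGTA. Thiol release read at 412 nm; percent inhibition calculated.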

SMILES | inhibition [%]
CC(=O)Nc1ccc(S(=O)(=O)Nc2ccc(Oc3ccc(F)c(C(F)(F)F)c3)c(C#N)c2)cc1 | 55
CC(=O)Nc1ccc(S(=O)(=O)Nc2ccc(Oc3ccc(C#N)c(C(F)(F)F)c3)c(C#N)c2)cc1 | 42
CCN(CC)CCN(Cc1ccc(-c2ccc(C(F)(F)F)cc2)cc1)C(=O)Cn1c(SCc2ccc(F)cc2)nc(=O)c2c1CCC2 [DARAPLADIB] | 97
N#Cc1cc(NS(=O)(=O)c2ccc(NC(=O)N3CCOCC3)cc2)ccc1Oc1ccc(Cl)c(C(F)(F)F)c1 | 64
CC(=O)N(C)c1ccc(S(=O)(=O)Nc2ccc(Oc3ccc(Cl)c(C(F)(F)F)c3)c(C#N)c2)cc1 | 45
CC(=O)Nc1ccc(S(=O)(=O)Nc2ccc(Oc3ccc(Cl)c(C(F)(F)F)c3)c(C#N)c2)cc1 | 64
CC(=O)NCc1ccc(S(=O)(=O)Nc2ccc(Oc3ccc(Cl)c(C(F)(F)F)c3)c(C#N)c2)cc1 | 80

Results, then the compound that gave them:

inhibition [%] | SMILES
67 | N#Cc1cc(NS(=O)(=O)c2ccc(C(=O)O)cc2)ccc1Oc1ccc(Cl)c(C(F)(F)F)c1
48 | N#Cc1cc(NS(=O)(=O)c2ccc(N3CCOCC3)cc2)ccc1Oc1ccc(Cl)c(C(F)(F)F)c1
67 | N#Cc1cc(NS(=O)(=O)c2ccc(N)cc2)ccc1Oc1ccc(Cl)c(C(F)(F)F)c1
68 | N#Cc1cc(NS(=O)(=O)c2ccc(N3CCNCC3)cc2)ccc1Oc1ccc(Cl)c(C(F)(F)F)c1

Biological target: T2, Platelet-activating factor acetylhydrolase (Homo sapiens, UniProt Q13093)
T2 sequence (Q13093 whole entry): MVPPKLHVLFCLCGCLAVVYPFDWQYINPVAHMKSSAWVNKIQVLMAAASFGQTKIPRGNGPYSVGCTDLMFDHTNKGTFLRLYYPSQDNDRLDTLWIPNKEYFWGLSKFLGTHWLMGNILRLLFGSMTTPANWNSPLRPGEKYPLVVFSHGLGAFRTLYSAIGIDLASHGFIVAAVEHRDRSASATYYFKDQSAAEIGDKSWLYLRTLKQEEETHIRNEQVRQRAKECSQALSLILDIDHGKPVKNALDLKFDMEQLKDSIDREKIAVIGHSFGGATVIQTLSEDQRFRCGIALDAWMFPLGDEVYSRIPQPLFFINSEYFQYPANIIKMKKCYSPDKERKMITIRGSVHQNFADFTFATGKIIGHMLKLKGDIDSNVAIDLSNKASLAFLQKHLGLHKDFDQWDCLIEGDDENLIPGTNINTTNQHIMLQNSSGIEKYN
Test: Inhibition of human recombinant GST-tagged Lp-PLA2 (47 to 429 residues) expressed in Escherichia coli Rosetta(DE3) pLysS using 2-thio-PAF as substrate preincubated for 30 min followed by substrate addition measured every minute for 10 mins by DNTB reagent based assay
Settings: not given

IC50 [µM] | SMILES
1000 | CS(=O)(=O)Nc1ccc(F)c(F)c1

Biological target: T1, Platelet-activating factor acetylhydrolase (Rattus norvegicus)
Test: Inhibition of Lp-PLA2 in rat plasma at 50 nM using 2-thio-PAF as substrate preincubated for 30 min followed by substrate addition measured every minute for 10 mins by DNTB reagent based assay relative to control
Settings: not given
Procedure, shortened: as §1

SMILES | inhibition [%]
CC(=O)Nc1ccc(S(=O)(=O)Nc2ccc(Oc3ccc(F)c(C(F)(F)F)c3)c(C#N)c2)cc1 | 23
CC(=O)Nc1ccc(S(=O)(=O)Nc2ccc(Oc3ccc(C#N)c(C(F)(F)F)c3)c(C#N)c2)cc1 | 11
CCN(CC)CCN(Cc1ccc(-c2ccc(C(F)(F)F)cc2)cc1)C(=O)Cn1c(SCc2ccc(F)cc2)nc(=O)c2c1CCC2 [DARAPLADIB] | 98
N#Cc1cc(NS(=O)(=O)c2ccc(NC(=O)N3CCOCC3)cc2)ccc1Oc1ccc(Cl)c(C(F)(F)F)c1 | 27
CC(=O)N(C)c1ccc(S(=O)(=O)Nc2ccc(Oc3ccc(Cl)c(C(F)(F)F)c3)c(C#N)c2)cc1 | 15
CC(=O)Nc1ccc(S(=O)(=O)Nc2ccc(Oc3ccc(Cl)c(C(F)(F)F)c3)c(C#N)c2)cc1 | 32
CC(=O)NCc1ccc(S(=O)(=O)Nc2ccc(Oc3ccc(Cl)c(C(F)(F)F)c3)c(C#N)c2)cc1 | 51

More lines, now with the values ahead:

inhibition [%] | SMILES
31 | N#Cc1cc(NS(=O)(=O)c2ccc(C(=O)O)cc2)ccc1Oc1ccc(Cl)c(C(F)(F)F)c1
17 | N#Cc1cc(NS(=O)(=O)c2ccc(N3CCOCC3)cc2)ccc1Oc1ccc(Cl)c(C(F)(F)F)c1
33 | N#Cc1cc(NS(=O)(=O)c2ccc(N)cc2)ccc1Oc1ccc(Cl)c(C(F)(F)F)c1
31 | N#Cc1cc(NS(=O)(=O)c2ccc(N3CCNCC3)cc2)ccc1Oc1ccc(Cl)c(C(F)(F)F)c1

Organism: Rattus norvegicus
Settings: Sprague-Dawley, 25 mg/kg

SMILES | inhibition
N#Cc1cc(NS(=O)(=O)c2ccc(C(=O)O)cc2)ccc1Oc1ccc(Cl)c(C(F)(F)F)c1 | Active

Organism: Rattus norvegicus
Settings: Sprague-Dawley, 25 mg/kg
Remark: another data set of the same source

SMILES | inhibition
N#Cc1cc(NS(=O)(=O)c2ccc(C(=O)O)cc2)ccc1Oc1ccc(Cl)c(C(F)(F)F)c1 | inactive

Organism: Rattus norvegicus
Settings: Sprague-Dawley, 25 mg/kg
Remark: another data set of the same source

SMILES | inhibition
N#Cc1cc(NS(=O)(=O)c2ccc(N)cc2)ccc1Oc1ccc(Cl)c(C(F)(F)F)c1 | Active

Organism: Rattus norvegicus
Settings: Sprague-Dawley, 3 mg/kg

SMILES | inhibition
CCN(CC)CCN(Cc1ccc(-c2ccc(C(F)(F)F)cc2)cc1)C(=O)Cn1c(SCc2ccc(F)cc2)nc(=O)c2c1CCC2 [DARAPLADIB] | Active

Biological target: T3, Platelet-activating factor acetylhydrolase (Homo sapiens) (UniProt Q13093)
T3 sequence (whole entry): T2 sequence (Q13093 whole entry)
Settings: 1000 uM

inhibition [%] | SMILES
55 | CS(=O)(=O)Nc1ccc(F)c(F)c1
